From ChEMBL document CHEMBL2384906, “Biological activity, design, synthesis and structure activity relationship of some novel derivatives of curcumin containing sulfonamides” (Eur J Med Chem, 2013)
Values after ≈ are worked out from the molar mass of the structure shown. Active and inactive are the calls of the source. No cut-off for these calls is given here.

Columns and labels:
[1] = test system: Mus musculus; assay: Antiinflammatory activity in mouse assessed as inhibition of carrageenan-induced increase in paw volume at 200 mg/kg administered 1 hr prior to carrageenan challenge measured after 3 hrs relative to control; assay type: functional
How it was run: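 Mice were fasted 2 h and placed in groups of five. Controls received saline i.p. Phenylbutazone was given at 100 mg/kg i.p., curcumin at 200 mg/kg i.p., and derivatives at 200 mg/kg. After 1 h, 0.1 mL of 1% carrageenan in saline was injected subplantar into the right hind paw. Paw volume was followed by plethysmometer for 3 h, and % inhibition was calculated as (Vc − Vt)/Vc × 100.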

[2] = test system: HCT-116; assay: Cytotoxicity against human HCT116 cells after 24 hrs by MTT assay; assay type: functional, cell-based
How it was run: (§1)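 The MTT assay seeded 5 × 10⁴ cells per well and grew them 24 h in RPMI 1640 with compound at 2.5–200 µM. Medium without cells was the blank and adriamycin the positive control. MTT was added for 4 h at 37 °C, formazan was solubilised, and absorbance was read at 570 nm. IC50 is the concentration that cuts viability 50% against untreated cells.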

[3] = test system: QG-56; assay: Cytotoxicity against human QG56 cells after 24 hrs by MTT assay; assay type: functional, cell-based; how it was run: as §1
[4] = test system: HeLa; assay: Cytotoxicity against human HeLa cells after 24 hrs by MTT assay; assay type: functional, cell-based; how it was run: as §1
[5] = test system: HepG2; assay: Cytotoxicity against human HepG2 cells after 24 hrs by MTT assay; assay type: functional, cell-based; how it was run: as §1
[6] = test system: Trichoderma viride; assay: Antifungal activity against Trichoderma viride MTCC 1107 after 48 hrs; assay type: functional; conditions: MTCC 1107, 48 h
[7] = test system: Trichoderma viride; assay: Antifungal activity against Trichoderma viride MTCC 1107 assessed as zone of inhibition at 20 uM after 48 hrs by disc diffusion method; assay type: functional; conditions: MTCC 1107, 48 h, read-out: IZ
How it was run: (§2)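 Spores from 4-day potato dextrose agar cultures, suspended in sterile water at 1.5 × 10⁵ CFU/mL. 0.2 mL was spread on potato dextrose agar. 5 mm filter-paper discs soaked with test compound were laid on the lawn. Incubation was 48 h at 28 °C, then the inhibition zone was measured in mm. Fluconazole was the positive control and acetone the negative control.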

[8] = test system: Trichoderma viride; assay: Antifungal activity against Trichoderma viride MTCC 1107 assessed as zone of inhibition at 40 uM after 48 hrs by disc diffusion method; assay type: functional; conditions: MTCC 1107, 48 h, read-out: IZ; how it was run: as §2
[9] = test system: Trichoderma viride; assay: Antifungal activity against Trichoderma viride MTCC 1107 assessed as zone of inhibition at 80 uM after 48 hrs by disc diffusion method; assay type: functional; conditions: MTCC 1107, 48 h, read-out: IZ; how it was run: as §2
[10] = test system: Curvularia lunata; assay: Antifungal activity against Curvularia lunata MTCC 581 after 48 hrs; assay type: functional; conditions: MTCC 581, 48 h
[11] = test system: Curvularia lunata; assay: Antifungal activity against Curvularia lunata MTCC 581 assessed as zone of inhibition at 20 uM after 48 hrs by disc diffusion method; assay type: functional; conditions: MTCC 581, 48 h, read-out: IZ; how it was run: as §2
[12] = test system: Curvularia lunata; assay: Antifungal activity against Curvularia lunata MTCC 581 assessed as zone of inhibition at 40 uM after 48 hrs by disc diffusion method; assay type: functional; conditions: MTCC 581, 48 h, read-out: IZ; how it was run: as §2
[13] = test system: Aspergillus flavus; assay: Antifungal activity against Aspergillus flavus MTCC 1021 after 48 hrs; assay type: functional; conditions: MTCC 1021, 48 h
[14] = test system: Curvularia lunata; assay: Antifungal activity against Curvularia lunata MTCC 581 assessed as zone of inhibition at 80 uM after 48 hrs by disc diffusion method; assay type: functional; conditions: MTCC 581, 48 h, read-out: IZ; how it was run: as §2
[15] = test system: Aspergillus flavus; assay: Antifungal activity against Aspergillus flavus MTCC 1021 assessed as zone of inhibition at 20 uM after 48 hrs by disc diffusion method; assay type: functional; how it was run: as §2
[16] = test system: Aspergillus flavus; assay: Antifungal activity against Aspergillus flavus MTCC 1021 assessed as zone of inhibition at 40 uM after 48 hrs by disc diffusion method; assay type: functional; conditions: MTCC 1021, 48 h, read-out: IZ; how it was run: as §2
[17] = test system: Aspergillus flavus; assay: Antifungal activity against Aspergillus flavus MTCC 1021 assessed as zone of inhibition at 80 uM after 48 hrs by disc diffusion method; assay type: functional; conditions: MTCC 1021, 48 h, read-out: IZ; how it was run: as §2
[18] = test system: Aspergillus niger; assay: Antifungal activity against Aspergillus niger MTCC 1108 after 48 hrs; assay type: functional; conditions: MTCC 1108, 48 h
[19] = test system: Aspergillus niger; assay: Antifungal activity against Aspergillus niger MTCC 1108 assessed as zone of inhibition at 20 uM after 48 hrs by disc diffusion method; assay type: functional; conditions: MTCC 1108, 48 h, read-out: IZ; how it was run: as §2
[20] = test system: Aspergillus niger; assay: Antifungal activity against Aspergillus niger MTCC 1108 assessed as zone of inhibition at 40 uM after 48 hrs by disc diffusion method; assay type: functional; conditions: MTCC 1108, 48 h, read-out: IZ; how it was run: as §2
[21] = test system: Aspergillus niger; assay: Antifungal activity against Aspergillus niger MTCC 1108 assessed as zone of inhibition at 80 uM after 48 hrs by disc diffusion method; assay type: functional; conditions: MTCC 1108, 48 h, read-out: IZ; how it was run: as §2
[22] = test system: Escherichia coli; assay: Antimicrobial activity against Escherichia coli ATCC 35218 after 24 hrs by broth micro serial dilution method; assay type: functional; conditions: ATCC 35218, 24 h
How it was run: (§3)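 This was broth microdilution in autoclaved Mueller-Hinton broth. 150 µL of compound per well was serially diluted […], and 50 µL of test organism was added. Plates were incubated 24 h at 37 °C and optical density was read.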

[23] = test system: Escherichia coli; assay: Antimicrobial activity against Escherichia coli ATCC 35218 assessed as diameter of inhibition zone at 20 uM after 24 hrs by Kirby -Baur disc diffusion method; assay type: functional; conditions: ATCC 35218, 24 h, read-out: DIZ
How it was run: (§4)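 Kirby-Bauer disc diffusion was used. Acetone stocks (160 µM) were serially doubled down to 80, 40 and 20 µM. 4 µL of each went onto 5 mm sterile paper discs, which were dried 30 min at 50 °C. Inoculum was 1.5 × 10⁸ CFU/mL diluted to 3 × 10² CFU/mL, and 50 µL was spread on Mueller-Hinton agar. After 24 h at 37 °C the inhibition-zone diameter was measured. Ciprofloxacin served as positive control.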

[24] = test system: Escherichia coli; assay: Antimicrobial activity against Escherichia coli ATCC 35218 assessed as diameter of inhibition zone at 40 uM after 24 hrs by Kirby -Baur disc diffusion method; assay type: functional; conditions: ATCC 35218, 24 h, read-out: DIZ; how it was run: as §4
[25] = test system: Escherichia coli; assay: Antimicrobial activity against Escherichia coli ATCC 35218 assessed as diameter of inhibition zone at 80 uM after 24 hrs by Kirby -Baur disc diffusion method; assay type: functional; conditions: ATCC 35218, 24 h, read-out: DIZ; how it was run: as §4
[26] = test system: Pseudomonas aeruginosa; assay: Antimicrobial activity against Pseudomonas aeruginosa ATCC 15499 after 24 hrs by broth micro serial dilution method; assay type: functional; conditions: ATCC 15499, 24 h; how it was run: as §3
[27] = test system: Pseudomonas aeruginosa; assay: Antimicrobial activity against Pseudomonas aeruginosa ATCC 15499 assessed as diameter of inhibition zone at 20 uM after 24 hrs by Kirby -Baur disc diffusion method; assay type: functional; how it was run: as §4
[28] = test system: Pseudomonas aeruginosa; assay: Antimicrobial activity against Pseudomonas aeruginosa ATCC 15499 assessed as diameter of inhibition zone at 40 uM after 24 hrs by Kirby -Baur disc diffusion method; assay type: functional; conditions: ATCC 15499, 24 h, read-out: DIZ; how it was run: as §4
[29] = test system: Pseudomonas aeruginosa; assay: Antimicrobial activity against Pseudomonas aeruginosa ATCC 15499 assessed as diameter of inhibition zone at 80 uM after 24 hrs by Kirby -Baur disc diffusion method; assay type: functional; conditions: ATCC 15499, 24 h, read-out: DIZ; how it was run: as §4
[30] = test system: Salmonella typhi; assay: Antimicrobial activity against Salmonella typhi ATCC 23564 after 24 hrs by broth micro serial dilution method; assay type: functional, Salmonella enterica subsp. enterica serovar Typhi; conditions: Salmonella enterica, ATCC 23564, 24 h
[31] = test system: Salmonella typhi; assay: Antimicrobial activity against Salmonella typhi ATCC 23564 assessed as diameter of inhibition zone at 20 uM after 24 hrs by Kirby -Baur disc diffusion method; assay type: functional, Salmonella enterica subsp. enterica serovar Typhi; conditions: Salmonella enterica, ATCC 23564, 24 h; read-out: DIZ
[32] = test system: Salmonella typhi; assay: Antimicrobial activity against Salmonella typhi ATCC 23564 assessed as diameter of inhibition zone at 40 uM after 24 hrs by Kirby -Baur disc diffusion method; assay type: functional, Salmonella enterica subsp. enterica serovar Typhi; conditions: Salmonella enterica, ATCC 23564, 24 h; read-out: DIZ
[33] = test system: Salmonella typhi; assay: Antimicrobial activity against Salmonella typhi ATCC 23564 assessed as diameter of inhibition zone at 80 uM after 24 hrs by Kirby -Baur disc diffusion method; assay type: functional, Salmonella enterica subsp. enterica serovar Typhi; conditions: Salmonella enterica, ATCC 23564, 24 h; read-out: DIZ
[34] = test system: Bacillus cereus; assay: Antimicrobial activity against Bacillus cereus MTCC 7350 after 24 hrs by broth micro serial dilution method; assay type: functional; conditions: MTCC 7350, 24 h; how it was run: as §3
[35] = test system: Bacillus cereus; assay: Antimicrobial activity against Bacillus cereus MTCC 7350 assessed as diameter of inhibition zone at 20 uM after 24 hrs by Kirby -Baur disc diffusion method; assay type: functional; conditions: MTCC 7350, 24 h, read-out: DIZ; how it was run: as §4
[36] = test system: Bacillus cereus; assay: Antimicrobial activity against Bacillus cereus MTCC 7350 assessed as diameter of inhibition zone at 40 uM after 24 hrs by Kirby -Baur disc diffusion method; assay type: functional; conditions: MTCC 7350, 24 h, read-out: DIZ; how it was run: as §4
[37] = test system: Bacillus cereus; assay: Antimicrobial activity against Bacillus cereus MTCC 7350 assessed as diameter of inhibition zone at 80 uM after 24 hrs by Kirby -Baur disc diffusion method; assay type: functional; conditions: MTCC 7350, 24 h, read-out: DIZ; how it was run: as §4
[38] = test system: Staphylococcus aureus; assay: Antimicrobial activity against Staphylococcus aureus ATCC 11632 after 24 hrs by broth micro serial dilution method; assay type: functional; conditions: ATCC 11632, 24 h; how it was run: as §3
[39] = test system: Staphylococcus aureus; assay: Antimicrobial activity against Staphylococcus aureus ATCC 11632 assessed as diameter of inhibition zone at 20 uM after 24 hrs by Kirby -Baur disc diffusion method; assay type: functional; conditions: ATCC 11632, 24 h, read-out: DIZ; how it was run: as §4
[40] = test system: Staphylococcus aureus; assay: Antimicrobial activity against Staphylococcus aureus ATCC 11632 assessed as diameter of inhibition zone at 40 uM after 24 hrs by Kirby -Baur disc diffusion method; assay type: functional; conditions: ATCC 11632, 24 h, read-out: DIZ; how it was run: as §4
[41] = test system: Staphylococcus aureus; assay: Antimicrobial activity against Staphylococcus aureus ATCC 11632 assessed as diameter of inhibition zone at 80 uM after 24 hrs by Kirby -Baur disc diffusion method; assay type: functional; conditions: ATCC 11632, 24 h, read-out: DIZ; how it was run: as §4

COc1cc(/C=C/C(O)=C/C(/C=C/c2ccc(O)c(OC)c2)=N/c2ccc(S(=O)(=O)Nc3ccccn3)cc2)ccc1O
inhibition in vivo at 200 mg/kg [1]: 37%
IC50 [2]: 25 µM
IC50 [3]: 50 µM
IC50 [4]: 50 µM
IC50 [5]: 25 µM
MIC [6]: 20 µM (≈ 12 µg/mL)
zone of inhibition at 20 µM [7]: 10 mm
zone of inhibition at 40 µM [8]: 13 mm
zone of inhibition at 80 µM [9]: 17 mm
MIC [10]: > 80 µM
zone of inhibition at 20 µM [11]: 9 mm
zone of inhibition at 40 µM [12]: 9 mm
MIC [13]: > 80 µM
zone of inhibition at 80 µM [14]: 12 mm
inhibition zone (IZ) [15]: inactive
zone of inhibition at 40 µM [16]: 9 mm
zone of inhibition at 80 µM [17]: 12 mm
MIC [18]: 40 µM (≈ 24 µg/mL)
zone of inhibition at 20 µM [19]: 9 mm
zone of inhibition at 40 µM [20]: 12 mm
zone of inhibition at 80 µM [21]: 14 mm
MIC [22]: 20 µM (≈ 12 µg/mL)
zone of inhibition at 20 µM [23]: 15 mm
zone of inhibition at 40 µM [24]: 19 mm
zone of inhibition at 80 µM [25]: 20 mm
MIC [26]: 20 µM (≈ 12 µg/mL)
diameter of the inhibition zone (DIZ) [27]: inactive
zone of inhibition at 40 µM [28]: 11 mm
zone of inhibition at 80 µM [29]: 13 mm
MIC [30]: 20 µM (≈ 12 µg/mL)
zone of inhibition at 20 µM [31]: 11 mm
zone of inhibition at 40 µM [32]: 14 mm
zone of inhibition at 80 µM [33]: 18 mm
MIC [34]: 20 µM (≈ 12 µg/mL)
zone of inhibition at 20 µM [35]: 11 mm
zone of inhibition at 40 µM [36]: 16 mm
zone of inhibition at 80 µM [37]: 19 mm
MIC [38]: 20 µM (≈ 12 µg/mL)
zone of inhibition at 20 µM [39]: 11 mm
zone of inhibition at 40 µM [40]: 17 mm
zone of inhibition at 80 µM [41]: 18 mm
